Results published in paper PMC6307981 (Journal of Pharmaceutical Sciences, 2019).

Legend:
[1] = Equilibrium solubility of the crystalline compounds; format: physicochemical; conditions: 37°C, >24 h, mean ± s.d., n = 3, LLOQ 1 μg/mL
How it was run: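 Excess crystalline solid (2-3 mg per 1 mL) in water held at 37°C for >24 h. Supernatant cleared by centrifugation at 30,279 × g for ≥20 min, then quantified by HPLC-UV: isocratic C18 column at 50°C, acetonitrile/water 80:20 or 70:30 depending on compound, 1 mL/min, detection at 280 nm, calibration against acetonitrile standards.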

[2] = Metabolic stability in human liver microsomes; format: in vitro ADME
How it was run: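 Incubated with 0.5 mg/mL human liver microsomes at 1 μM compound in 100 mM KPO4, pH 7.4, started with 1 mM NADPH. Aliquots at 0, 5, 10, 20, 40 and 60 min quenched in cold acetonitrile. Parent remaining measured by LC-MS/MS.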

[3] = format: in vivo, rats (male; Sprague-Dawley); conditions: rat
How it was run: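 Male Sprague-Dawley rats, lightly isoflurane-anaesthetised, got 250 μL dosing solution intratracheally by catheter to the tracheal bifurcation at 0.067, 0.12 or 0.28 mg/kg. Plasma, lung and, in one study, BAL sampled to 24 or 48 h and assayed by LC-MS. Four-compartment model with central lung fixed at 2 g and BAL plus lung summed. M3 used for <LLOQ data; VPC; apparent parameters scaled to 0.3 kg.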

[4] = from human liver microsomes data
[5] = intratracheal, apparent parameter of final model, scaled to 0.3 kg
[6] = intratracheal, final model, scaled to 0.3 kg

With `CCCCCCCCCc1nc2cc(Cl)ccc2c(=O)n1N` [SEN001, 3-amino-7-chloro-2-nonylquinazolin-4(3H)-one] the Solubility in water [1] was “<LLOQ”, the “CLH (hepatic clearance)” value [2, 4] was 747.9 mL/min and the “EH (hepatic extraction ratio)” value [2, 4] was 0.50. For the same molecule, the “CLint (intrinsic clearance)” value ([2]; human liver microsomes, 1 μM compound) was 1491.7 mL/min, the half-life at 1 μM ([2]; human, liver microsomes, pH 7.4) was 54.4 min and the “Time of distribution equilibrium (lung, BAL, plasma)” value ([3]; intratracheal 0.067 mg/kg) was 2 h. For the same molecule, the “CLC, clearance central” value [3, 5] was 0.0745 L/h, the “CLLP, clearance lung to plasma” value [3, 5] was 0.0175 L/h and the “VC, volume of distribution central” value [3, 5] was 0.0855 L. The “FBAL, fraction in BAL” value ([3]; intratracheal, final model (Table 5)) was 0.980%, the “QL, intercompartmental clearance lung” value [3, 6] was 0.00596 L/h and the “VLP, volume of distribution deep lung” value [3, 6] was 0.0582 L.
